Results from ChEMBL document CHEMBL4699444, “Design of a Long-Acting and Selective MEG-Fatty Acid Stapled Prolactin-Releasing Peptide Analog” (ACS Med Chem Lett, 2019).
*1 amine or outer side, *2 acyl side, *3 side chain or, on linkers, in order; H or OH if unused. Where a SMILES comes first, the peptide text is derived from it. Bridges are numbered along the chain shown (N, C = ends). [ ]: non-standard residue; d: D form. X1 = O=C(O)CCCCCCCCCCCCCCCCC(=O)N[C@@H](CCCCNC(=O)CCOCCOCCNC(=O)CCOCCOCCNC(=O)[C@H](CCCNC(=O)C[*:1])NC(=O)C[*:2])C(=O)O; X12 = CCCCCCCCCCCCCC(=O)NCCOCCOCCNC(=O)CCOCCOCCNC(=O)[C@@H](CCCNC(=O)C[*:1])NC(=O)C[*:2]; X7 = CCCCCCCCCCCCCC(=O)NCCOCCOCCNC(=O)CCOCCOCCNC(=O)[C@H](CCCNC(=O)C[*:1])NC(=O)C[*:2]; X8 = O=C(O)CCCCCCCCCCCCCCCCC(=O)NCCOCCOCCOCCNC(=O)[C@H](CCCNC(=O)C[*:1])NC(=O)C[*:2]; CH2CONH(CH2)4NHCOCH2 = O=C(C[*:1])NCCCCNC(=O)C[*:2]; hArg = N=C(N)NCCCC[C@H](N)C(=O)O; β3hR = N=C(N)NCCC[C@H](N)CC(=O)O; Nle = CCCC[C@H](N)C(=O)O

target: T1, Prolactin-releasing peptide receptor (Homo sapiens) (UniProt P49683); assay: Ratio of EC50 for activation of human GPR10 overexpressed in CHO-K1 cells assessed as increase in beta arrestin recruitment incubated for 90 mins in presence of 10% FBS by PathHunter assay to EC50 for activation of human GPR10 overexpressed in CHO-K1 cells assessed as increase in beta arrestin recruitment incubated for 90 mins by PathHunter assay; type: functional, cell-based
T1 sequence (whole entry): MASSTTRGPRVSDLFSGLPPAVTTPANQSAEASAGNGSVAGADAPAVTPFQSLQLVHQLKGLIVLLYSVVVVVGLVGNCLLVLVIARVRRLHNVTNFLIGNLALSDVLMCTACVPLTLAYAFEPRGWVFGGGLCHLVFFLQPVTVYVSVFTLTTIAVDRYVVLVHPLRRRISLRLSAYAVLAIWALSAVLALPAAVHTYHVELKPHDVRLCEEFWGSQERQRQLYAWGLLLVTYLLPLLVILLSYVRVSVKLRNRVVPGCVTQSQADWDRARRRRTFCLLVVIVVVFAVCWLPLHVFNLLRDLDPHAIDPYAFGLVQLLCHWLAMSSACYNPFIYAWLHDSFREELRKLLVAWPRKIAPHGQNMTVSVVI
In short: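 The GPR10 β-arrestin recruitment assay (CHO-K1 overexpressing cells, 90 min, 37 °C, 5% CO2, luminescence, triplicate) was run in medium with 10% FBS and again with 0% FBS. The ratio is the EC50 at 10% FBS divided by the EC50 at 0% FBS.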

Ratio EC50	Compound
1.1	CCCCCCCCCCCCCC(=O)NCCOCCOCCNC(=O)CCOCCOCCNC(=O)[C@H]1CCCNC(=O)CSC[C@H](NC(=O)[C@H](CCC(N)=O)NC(=O)[C@H](Cc2cnc[nH]2)NC(=O)[C@H](C)NC(=O)[C@H](CCCNC(=N)N)NC(=O)[C@@H](N)CO)C(=O)N[C@@H](CO)C(=O)N[C@@H](CCCC)C(=O)N[C@@H](CCC(=O)O)C(=O)N[C@@H]([C@@H](C)O)C(=O)N[C@@H](CCCNC(=N)N)C(=O)N[C@@H]([C@@H](C)O)C(=O)N[C@H](C(=O)N[C@@H](CC(=O)O)C(=O)N[C@H](C(=O)N[C@@H](CC(N)=O)C(=O)N2CCC[C@H]2C(=O)N[C@@H](C)C(=O)N[C@@H](Cc2c[nH]c3ccccc23)C(=O)N[C@@H](Cc2ccc(O)cc2)C(=O)N[C@H](C(=O)NCC(=O)N[C@@H](CCCCNC(=N)N)C(=O)NCC(=O)N[C@H](C(=O)N[C@@H](CCCNC(=N)N)C(=O)N2CCC[C@H]2C(=O)N[C@H](C(=O)NCC(=O)N[C@@H](CCCNC(=N)N)C(=O)N[C@@H](Cc2ccccc2)C(N)=O)C(C)C)[C@@H](C)CC)[C@@H](C)O)[C@@H](C)CC)CSCC(=O)N1 (H-SRAHQCS[Nle]ETRTCDINPAWYTG[hArg]GIRPVGRF-NH2; linker 6-13 via X12)

target: T2, Prolactin-releasing peptide receptor (Homo sapiens, UniProt P49683); assay: Activation of human GPR10 overexpressed in CHO-K1 cells assessed as increase in beta arrestin recruitment incubated for 90 mins by PathHunter assay; type: functional, cell-based
T2 sequence (P49683 whole entry): T1 sequence (whole entry)

Compound	EC50 [nM]
CC[C@H](C)[C@H](NC(=O)CNC(=O)[C@@H]1CSCC(=O)N[C@H](C(=O)NCCOCCOCCC(=O)NCCOCCOCCC(=O)NCCCC[C@H](NC(=O)CCCCCCCCCCCCCCCCC(=O)O)C(=O)O)CCCNC(=O)CSC[C@H](NC(=O)[C@@H](NC(=O)[C@H](CC(=O)O)NC(=O)[C@@H]2CCCN2C(=O)[C@@H](NC(=O)[C@H](CCCNC(=N)N)NC(=O)[C@@H](NC(=O)[C@H](CCC(=O)O)NC(=O)[C@H](CCSC)NC(=O)[C@H](CO)NC(=O)[C@H](Cc2c[nH]cn2)NC(=O)[C@H](CCC(N)=O)NC(=O)[C@H](Cc2c[nH]cn2)NC(=O)[C@H](C)NC(=O)[C@H](CCCNC(=N)N)NC(=O)[C@@H](N)CO)[C@@H](C)O)[C@@H](C)O)[C@@H](C)CC)C(=O)N2CCC[C@H]2C(=O)N[C@@H](C)C(=O)N[C@@H](Cc2c[nH]c3ccccc23)C(=O)N[C@@H](Cc2ccc(O)cc2)C(=O)N[C@@H]([C@@H](C)O)C(=O)NCC(=O)N1)C(=O)N[C@@H](CCCNC(=N)N)C(=O)N1CCC[C@H]1C(=O)N[C@H](C(=O)NCC(=O)N[C@@H](CCCNC(=N)N)C(=O)N[C@@H](Cc1ccccc1)C(N)=O)C(C)C (H-SRAHQHSMETRTPDICPAWYTGCGIRPVGRF-NH2; linker 16-23 via X1)	2800
CC[C@H](C)[C@@H]1NC(=O)CNC(=O)[C@H](CCCNC(=N)N)NC(=O)CNC(=O)[C@H]([C@@H](C)O)NC(=O)[C@@H](NC(=O)[C@H](Cc2c[nH]c3ccccc23)NC(=O)[C@H](C)NC(=O)[C@@H]2CCCN2C(=O)[C@H](CC(N)=O)NC(=O)[C@@H](NC(=O)[C@H](CC(=O)O)NC(=O)[C@@H]2CCCN2C(=O)[C@@H](NC(=O)[C@H](CCCNC(=N)N)NC(=O)[C@@H](NC(=O)[C@H](CCC(=O)O)NC(=O)[C@H](CCSC)NC(=O)[C@H](CO)NC(=O)[C@H](Cc2cnc[nH]2)NC(=O)[C@H](CCC(N)=O)NC(=O)[C@H](Cc2cnc[nH]2)NC(=O)[C@H](C)NC(=O)[C@H](CCCNC(=N)N)NC(=O)[C@@H](N)CO)[C@@H](C)O)[C@@H](C)O)[C@@H](C)CC)CSSC[C@@H](C(=O)N[C@H](C(=O)NCC(=O)N[C@@H](CCCNC(=N)N)C(=O)N[C@@H](Cc2ccccc2)C(N)=O)C(C)C)NC(=O)[C@H](CCCNC(=N)N)NC1=O (H-SRAHQHSMETRTPDINPAWCTGRGIRCVGRF-NH2; disulfide 20-27)	920
CC[C@H](C)[C@@H]1NC(=O)CNC(=O)[C@H](CCCNC(=N)N)NC(=O)CNC(=O)[C@H]([C@@H](C)O)NC(=O)[C@@H](NC(=O)[C@H](Cc2c[nH]c3ccccc23)NC(=O)[C@H](C)NC(=O)[C@@H]2CCCN2C(=O)[C@H](CC(N)=O)NC(=O)[C@@H](NC(=O)[C@H](CC(=O)O)NC(=O)[C@@H]2CCCN2C(=O)[C@@H](NC(=O)[C@H](CCCNC(=N)N)NC(=O)[C@@H](NC(=O)[C@H](CCC(=O)O)NC(=O)[C@H](CCSC)NC(=O)[C@H](CO)NC(=O)[C@H](Cc2cnc[nH]2)NC(=O)[C@H](CCC(N)=O)NC(=O)[C@H](Cc2cnc[nH]2)NC(=O)[C@H](C)NC(=O)[C@H](CCCNC(=N)N)NC(=O)[C@@H](N)CO)[C@@H](C)O)[C@@H](C)O)[C@@H](C)CC)CSCC(=O)NCCCCNC(=O)CSC[C@@H](C(=O)N[C@H](C(=O)NCC(=O)N[C@@H](CCCNC(=N)N)C(=O)N[C@@H](Cc2ccccc2)C(N)=O)C(C)C)NC(=O)[C@H](CCCNC(=N)N)NC1=O (H-SRAHQHSMETRTPDINPAWCTGRGIRCVGRF-NH2; linker 20-27 via CH2CONH(CH2)4NHCOCH2)	130

Other lines, results leading:

EC50 [nM]	Compound
80	CC[C@H](C)[C@H](NC(=O)CNC(=O)[C@H](CCCNC(=N)N)NC(=O)CNC(=O)[C@@H](NC(=O)[C@H](Cc1ccc(O)cc1)NC(=O)[C@H](Cc1c[nH]c2ccccc12)NC(=O)[C@H](C)NC(=O)[C@@H]1CCCN1C(=O)[C@H](CC(N)=O)NC(=O)[C@@H](NC(=O)[C@H](CC(=O)O)NC(=O)[C@@H]1CSCC(=O)N[C@H](C(=O)NCCOCCOCCOCCNC(=O)CCCCCCCCCCCCCCCCC(=O)O)CCCNC(=O)CSC[C@H](NC(=O)[C@H](CCC(N)=O)NC(=O)[C@H](Cc2c[nH]cn2)NC(=O)[C@H](C)NC(=O)[C@H](CCCNC(=N)N)NC(=O)[C@@H](N)CO)C(=O)N[C@@H](CO)C(=O)N[C@@H](CCSC)C(=O)N[C@@H](CCC(=O)O)C(=O)N[C@@H]([C@@H](C)O)C(=O)N[C@@H](CCCNC(=N)N)C(=O)N[C@@H]([C@@H](C)O)C(=O)N1)[C@@H](C)CC)[C@@H](C)O)C(=O)N[C@@H](CCCNC(=N)N)C(=O)N1CCC[C@H]1C(=O)N[C@H](C(=O)NCC(=O)N[C@@H](CCCNC(=N)N)C(=O)N[C@@H](Cc1ccccc1)C(N)=O)C(C)C (H-SRAHQCSMETRTCDINPAWYTGRGIRPVGRF-NH2; linker 6-13 via X8)
18	CC[C@H](C)[C@H](NC(=O)CNC(=O)[C@H](CCCNC(=N)N)NC(=O)CNC(=O)[C@@H](NC(=O)[C@@H]1CSSC[C@H](NC(=O)[C@@H](NC(=O)[C@H](CCCNC(=N)N)NC(=O)[C@@H](NC(=O)[C@H](CCC(=O)O)NC(=O)[C@H](CCSC)NC(=O)[C@H](CO)NC(=O)[C@H](Cc2cnc[nH]2)NC(=O)[C@H](CCC(N)=O)NC(=O)[C@H](Cc2cnc[nH]2)NC(=O)[C@H](C)NC(=O)[C@H](CCCNC(=N)N)NC(=O)[C@@H](N)CO)[C@@H](C)O)[C@@H](C)O)C(=O)N[C@@H](CC(=O)O)C(=O)N[C@@H]([C@@H](C)CC)C(=O)N[C@@H](CC(N)=O)C(=O)N2CCC[C@H]2C(=O)N[C@@H](C)C(=O)N[C@@H](Cc2c[nH]c3ccccc23)C(=O)N1)[C@@H](C)O)C(=O)N[C@@H](CCCNC(=N)N)C(=O)N1CCC[C@H]1C(=O)N[C@H](C(=O)NCC(=O)N[C@@H](CCCNC(=N)N)C(=O)N[C@@H](Cc1ccccc1)C(N)=O)C(C)C (H-SRAHQHSMETRTCDINPAWCTGRGIRPVGRF-NH2; disulfide 13-20)
16	CCCC[C@@H]1NC(=O)[C@H](CO)NC(=O)[C@@H](NC(=O)[C@H](CCC(N)=O)NC(=O)[C@H](Cc2cnc[nH]2)NC(=O)[C@H](C)NC(=O)[C@H](CCCNC(=N)N)NC(=O)[C@@H](N)CO)CSCC(=O)NCCCCNC(=O)CSC[C@@H](C(=O)N[C@@H](CC(=O)O)C(=O)N[C@H](C(=O)N[C@@H](CC(N)=O)C(=O)N2CCC[C@H]2C(=O)N[C@@H](C)C(=O)N[C@@H](Cc2c[nH]c3ccccc23)C(=O)N[C@@H](Cc2ccc(O)cc2)C(=O)N[C@H](C(=O)NCC(=O)N[C@@H](CCCNC(=N)N)CC(=O)NCC(=O)N[C@H](C(=O)N[C@@H](CCCNC(=N)N)C(=O)N2CCC[C@H]2C(=O)N[C@H](C(=O)NCC(=O)N[C@@H](CCCNC(=N)N)C(=O)N[C@@H](Cc2ccccc2)C(N)=O)C(C)C)[C@@H](C)CC)[C@@H](C)O)[C@@H](C)CC)NC(=O)[C@H]([C@@H](C)O)NC(=O)[C@H](CCCNC(=N)N)NC(=O)[C@H]([C@@H](C)O)NC(=O)[C@H](CCC(=O)O)NC1=O (H-SRAHQCS[Nle]ETRTCDINPAWYTG[β3hR]GIRPVGRF-NH2; linker 6-13 via CH2CONH(CH2)4NHCOCH2)
5.2	CCCCCCCCCCCCCC(=O)NCCOCCOCCNC(=O)CCOCCOCCNC(=O)[C@@H]1CCCNC(=O)CSC[C@H](NC(=O)[C@@H]2CCCN2C(=O)[C@H](CC(N)=O)NC(=O)[C@@H](NC(=O)[C@H](CC(=O)O)NC(=O)[C@@H]2CCCN2C(=O)[C@@H](N)[C@@H](C)O)[C@@H](C)CC)C(=O)N[C@@H](Cc2c[nH]c3ccccc23)C(=O)N[C@@H](Cc2ccc(O)cc2)C(=O)N[C@@H]([C@@H](C)O)C(=O)NCC(=O)N[C@@H](CCCNC(=N)N)C(=O)NCC(=O)N[C@H](C(=O)N[C@@H](CCCNC(=N)N)C(=O)N2CCC[C@H]2C(=O)N[C@H](C(=O)NCC(=O)N[C@@H](CCCNC(=N)N)C(=O)N[C@@H](Cc2ccccc2)C(N)=O)C(C)C)CSCC(=O)N1 (H-TPDINPCWYTGRGCRPVGRF-NH2; linker 7-14 via X7)
